Activity calls are given as the source filed them. The rule behind the calls is not given here.
Key:
[1] = Selectivity index, ratio of IC50 for equine serum BuChE using S-butyrylthiocholine chloride as substrate to IC50 for electric eel AChE using acetylthiocholine iodide as substrate by Ellman's method
Summary of the method: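 Selectivity index is IC50(eqBuChE)/IC50(EeAChE). Both IC50s come from the modified Ellman method, using Electrophorus electricus AChE and equine serum BuChE. Each IC50 is the mean of three independent experiments, each run in triplicate.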

[2] = target: T1, Amine oxidase [flavin-containing] B (Homo sapiens, UniProt P27338); assay: Inhibition of human recombinant MAO-B using kynuramine as substrate measured after 30 mins by fluorimetric assay
T1 sequence (P27338 whole entry): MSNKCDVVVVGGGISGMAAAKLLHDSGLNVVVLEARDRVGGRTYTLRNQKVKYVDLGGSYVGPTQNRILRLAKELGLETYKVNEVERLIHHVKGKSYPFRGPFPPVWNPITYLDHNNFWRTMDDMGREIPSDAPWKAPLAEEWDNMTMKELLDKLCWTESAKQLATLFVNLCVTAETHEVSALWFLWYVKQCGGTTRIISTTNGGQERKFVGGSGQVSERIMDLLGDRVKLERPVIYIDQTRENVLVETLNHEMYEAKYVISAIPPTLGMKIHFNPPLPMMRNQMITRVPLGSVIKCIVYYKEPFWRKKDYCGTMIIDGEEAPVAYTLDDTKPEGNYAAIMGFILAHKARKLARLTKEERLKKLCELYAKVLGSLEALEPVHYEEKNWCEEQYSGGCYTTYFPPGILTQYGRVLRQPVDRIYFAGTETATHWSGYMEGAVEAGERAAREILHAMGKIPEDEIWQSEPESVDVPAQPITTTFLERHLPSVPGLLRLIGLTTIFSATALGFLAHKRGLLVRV

Acetylcholinesterase = Acetylcholinesterase (Electrophorus electricus, UniProt O42275); assay: Inhibition of electric eel AChE using acetylthiocholine iodide incubated for 15 mins as substrate by Ellman's method
MAO-A = target: T2, MAO-A (Homo sapiens, UniProt P21397); assay: Inhibition of human recombinant MAO-A using kynuramine as substrate at 10 uM measured after 30 mins by fluorimetric assay relative to control; settings: probe kynuramine
T2 sequence (P21397 whole entry): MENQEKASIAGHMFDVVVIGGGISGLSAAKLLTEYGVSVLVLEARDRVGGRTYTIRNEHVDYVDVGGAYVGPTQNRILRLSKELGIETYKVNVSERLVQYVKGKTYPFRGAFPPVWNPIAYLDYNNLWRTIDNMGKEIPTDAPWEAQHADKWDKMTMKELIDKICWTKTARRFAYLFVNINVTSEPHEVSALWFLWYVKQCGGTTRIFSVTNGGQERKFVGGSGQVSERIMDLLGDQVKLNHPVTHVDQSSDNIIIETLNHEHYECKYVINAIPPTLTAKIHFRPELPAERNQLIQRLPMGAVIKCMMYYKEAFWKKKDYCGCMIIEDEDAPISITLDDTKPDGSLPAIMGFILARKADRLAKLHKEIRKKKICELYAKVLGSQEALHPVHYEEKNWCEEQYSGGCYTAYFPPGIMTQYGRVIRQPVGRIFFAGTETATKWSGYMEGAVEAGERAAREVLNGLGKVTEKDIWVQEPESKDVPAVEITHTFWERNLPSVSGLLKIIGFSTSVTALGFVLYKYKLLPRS

Cholinesterase = Cholinesterase (Equus caballus, UniProt P81908); assay: Inhibition of equine serum BuChE using S-butyrylthiocholine chloride as substrate incubated for 15 mins by Ellman's method
Summary of the method: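 Modified Ellman method using equine serum BuChE. […] Values are the mean of three independent experiments, each run in triplicate, with SD.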

[3] = target: T3, Amine oxidase [flavin-containing] A (Homo sapiens, UniProt P21397); assay: Inhibition of human recombinant MAO-A using kynuramine as substrate measured after 30 mins by fluorimetric assay
T3 sequence (P21397 whole entry): T2 sequence (P21397 whole entry)
Summary of the method: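 Recombinant human MAO-A inhibition measured by a fluorimetric assay. Each value is the mean of three independent experiments, each run in triplicate, with SD reported.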

[4] = target: Cholinesterase (Equus caballus) (UniProt P81908); assay: Inhibition of equine serum BuChE using S-butyrylthiocholine chloride as substrate at 50 uM incubated for 15 mins by Ellman's method relative to control
[5] = Permeability of the compound at 100 ug/ml measured after compound dilution in PBS/EtOH buffer (70:30) by PAMPA-BBB assay
[6] = Metal chelating activity assessed as Al3+-compound complex formation at 37.5 uM measured after 30 mins in presence of 37.5 uM AlCl3 by UV-vis spectrophotometric analysis
[7] = Metal chelating activity assessed as mole fraction of the compound required for Cu2+ -compound complex formation at stoichiometry ratio of 1:1 at 37.5 uM measured after 30 mins in presence of 3.75 to 93.75 uM CuCl2 by UV-vis spectrophotometric analysis
Summary of the method: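 Cu2+ complex stoichiometry determined by the molar ratio method. Ascending amounts of CuCl2 were added to the test compound, at a final concentration of 37.5 μM. Absorbance was plotted against mole fraction, and the stoichiometry was taken from the intersection of two fitted straight lines. The final Cu2+ concentration started at 3.75 μM.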

[8] = Metal chelating activity assessed as Zn2+-compound complex formation at 37.5 uM measured after 30 mins in presence of 37.5 uM ZnCl2 by UV-vis spectrophotometric analysis
[9] = Metal chelating activity assessed as Fe2+-compound complex formation at 37.5 uM measured after 30 mins in presence of 37.5 uM FeSO4 by UV-vis spectrophotometric analysis
[10] = target: Acetylcholinesterase (Electrophorus electricus) (UniProt O42275); assay: Mixed inhibition of electric eel AChE at 1.5 to 6 uM preincubated with enzyme for 15 mins followed by substrate addition using acetylthiocholine iodide as substrate by double reciprocal Lineweaver-Burk plot analysis
[11] = Metal chelating activity assessed as Cu2+-compound complex formation measured as red shift in absorption spectra at 37.5 uM measured after 30 mins in presence of 37.5 uM CuCl2 by UV-vis spectrophotometric analysis

Chain of Acetylcholinesterase (O42275 whole entry): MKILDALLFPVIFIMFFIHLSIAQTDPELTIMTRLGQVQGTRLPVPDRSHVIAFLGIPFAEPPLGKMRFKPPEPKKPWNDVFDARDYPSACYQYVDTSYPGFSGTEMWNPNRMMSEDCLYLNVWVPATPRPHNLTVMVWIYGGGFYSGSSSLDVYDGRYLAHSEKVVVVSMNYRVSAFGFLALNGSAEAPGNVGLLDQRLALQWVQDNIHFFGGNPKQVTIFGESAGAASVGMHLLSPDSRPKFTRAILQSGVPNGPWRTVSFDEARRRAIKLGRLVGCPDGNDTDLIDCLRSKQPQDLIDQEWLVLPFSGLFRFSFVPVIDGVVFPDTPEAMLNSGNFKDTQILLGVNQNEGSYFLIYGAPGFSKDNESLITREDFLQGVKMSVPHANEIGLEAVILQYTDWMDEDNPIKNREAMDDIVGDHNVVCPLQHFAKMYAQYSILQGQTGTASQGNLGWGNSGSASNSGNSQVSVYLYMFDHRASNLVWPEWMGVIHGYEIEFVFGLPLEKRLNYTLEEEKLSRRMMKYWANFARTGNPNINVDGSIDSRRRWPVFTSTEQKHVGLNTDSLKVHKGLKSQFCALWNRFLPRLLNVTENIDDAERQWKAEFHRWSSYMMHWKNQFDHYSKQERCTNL
Chain of Cholinesterase (P81908 whole entry): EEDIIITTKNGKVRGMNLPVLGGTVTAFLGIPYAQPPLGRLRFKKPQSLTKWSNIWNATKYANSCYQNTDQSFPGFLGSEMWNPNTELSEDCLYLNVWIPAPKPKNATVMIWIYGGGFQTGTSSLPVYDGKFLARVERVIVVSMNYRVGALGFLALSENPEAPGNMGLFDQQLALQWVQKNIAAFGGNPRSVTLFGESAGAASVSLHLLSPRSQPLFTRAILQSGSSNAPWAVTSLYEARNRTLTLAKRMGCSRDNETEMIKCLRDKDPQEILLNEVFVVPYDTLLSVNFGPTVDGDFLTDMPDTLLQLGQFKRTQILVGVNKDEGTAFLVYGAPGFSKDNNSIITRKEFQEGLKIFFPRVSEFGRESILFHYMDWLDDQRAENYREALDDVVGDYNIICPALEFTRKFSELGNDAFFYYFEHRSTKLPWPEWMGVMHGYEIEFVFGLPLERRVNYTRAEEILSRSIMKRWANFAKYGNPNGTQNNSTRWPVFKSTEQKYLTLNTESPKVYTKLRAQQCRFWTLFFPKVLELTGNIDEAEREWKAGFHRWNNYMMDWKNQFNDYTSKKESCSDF
Chain of Cholinesterase (Equus caballus) (P81908 whole entry): as above
Chain of Acetylcholinesterase (Electrophorus electricus) (O42275 24-633 limits assumed): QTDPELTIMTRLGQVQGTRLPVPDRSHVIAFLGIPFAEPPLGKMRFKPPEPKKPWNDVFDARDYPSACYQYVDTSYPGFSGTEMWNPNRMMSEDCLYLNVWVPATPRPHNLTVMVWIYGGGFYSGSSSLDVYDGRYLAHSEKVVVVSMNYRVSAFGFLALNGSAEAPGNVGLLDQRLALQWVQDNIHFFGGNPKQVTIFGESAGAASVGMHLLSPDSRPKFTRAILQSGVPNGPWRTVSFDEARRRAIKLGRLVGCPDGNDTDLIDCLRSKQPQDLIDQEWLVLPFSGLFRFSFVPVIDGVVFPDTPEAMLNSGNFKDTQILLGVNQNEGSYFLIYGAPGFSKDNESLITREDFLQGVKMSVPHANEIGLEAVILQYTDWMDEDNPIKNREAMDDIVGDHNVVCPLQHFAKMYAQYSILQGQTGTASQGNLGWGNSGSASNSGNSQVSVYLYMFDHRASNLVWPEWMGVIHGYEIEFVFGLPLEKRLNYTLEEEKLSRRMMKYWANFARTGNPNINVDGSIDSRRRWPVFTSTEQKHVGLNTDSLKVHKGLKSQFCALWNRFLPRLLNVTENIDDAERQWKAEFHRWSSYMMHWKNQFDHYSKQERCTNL

| Compound | Ratio IC50 [1] | IC50 [2] [µM] | IC50 (Acetylcholinesterase) [µM] | inhibition at 0.5 h, 10 µM (MAO-A) [%] | IC50 (Cholinesterase) [µM] | inhibition [4] [%] | further results |
| --- | --- | --- | --- | --- | --- | --- | --- |
| CC(=O)c1ccc(OCCCN2CCC(Cc3ccccc3)CC2)cc1O | 5.4 | 18.7 | 11.7 | < 10 | 63.1 |  |  |
| COc1cc2c(cc1OC)CN(CCCOc1ccc(C(C)=O)c(O)c1)CC2 | 5.7 | 13.8 | 10.1 | 8.1 | 57.9 |  |  |
| CC(=O)c1ccc(OCCCCCCN2CCC(Cc3ccccc3)CC2)cc1O | 9.4 | 15.8 | 7.1 |  | 66.9 |  | IC50 [3]: 22.1 µM |
| CC(=O)c1ccc(OCCCCCCCCCN2CCC(Cc3ccccc3)CC2)cc1O |  | 27.9 | 8.5 | < 10 |  | < 5 |  |
| CC(=O)c1ccc(OCCCCN2CCC(Cc3ccccc3)CC2)cc1O |  | 13.5 | 8.9 | < 10 |  | < 5 |  |
| CC(=O)c1ccc(OCCCCCCCCCN2CCN(Cc3ccccc3)CC2)cc1O | 2.9 | 21.6 | 6.7 |  | 19.8 |  | IC50 [3]: 19.7 µM |
| CC(=O)c1ccc(OCCCCCN2CCc3ccccc3C2)cc1O |  | 15.2 | 7.5 | < 10 |  | < 5 |  |
| CC(=O)c1ccc(OCCN2CCN(Cc3ccccc3)CC2)cc1O |  | 10.2 | 6.6 |  |  | 11.2 | Papp at 100 ug/ml [5]: 17.4 ×10⁻⁶ cm/s; IC50 [3]: 26.1 µM |
| CC(=O)c1ccc(OCCCCCCCCCCN2CCC(Cc3ccccc3)CC2)cc1O |  | 21.6 | 9.2 | < 10 |  | 13.8 |  |
| CCN(CCCOc1ccc(C(C)=O)c(O)c1)Cc1ccccc1 | 2.6 | 14.9 | 7.2 | < 10 | 18.7 |  |  |
| CC(=O)c1ccc(OCCCN2CCC(c3ccccc3)CC2)cc1O | 2.2 | 19.8 | 13.4 |  | 29.4 |  | IC50 [3]: 24.7 µM |
| CC(=O)c1ccc(OCCCCCN2CCC(Cc3ccccc3)CC2)cc1O |  | 20.8 | 8.2 | < 10 |  | < 5 |  |
| COc1cc2c(cc1OC)CN(CCCCOc1ccc(C(C)=O)c(O)c1)CC2 | 3.5 | 15.7 | 15.9 | < 10 | 56.4 |  |  |
| CC(=O)c1ccc(OCCCCCCCCCCN2CCN(Cc3ccccc3)CC2)cc1O |  | 17.3 | 6.9 |  |  | 15.1 | IC50 [3]: 19.8 µM |
| CCN(CCOc1ccc(C(C)=O)c(O)c1)Cc1ccccc1 |  | 13.8 | 18.9 | < 10 |  | < 5 |  |
| CCN(CCCCCCCCCCOc1ccc(C(C)=O)c(O)c1)Cc1ccccc1 | 7.8 | 23.4 | 6.5 | < 10 | 50.7 |  |  |
| CCN(CCCCOc1ccc(C(C)=O)c(O)c1)Cc1ccccc1 | 11.9 | 16.6 | 2.9 | < 10 | 34.6 |  | Activity [6]: inactive; Ratio (mole fraction) [7]: 0.97; Papp at 100 ug/ml [5]: 15.1 ×10⁻⁶ cm/s; Activity [8]: inactive; Activity [9]: inactive; inhibition [10]: Active; Activity [11]: Active |
| CCN(CC)CCOc1ccc(C(C)=O)c(O)c1 |  | 11.7 | 35.2 | < 10 |  | < 5 |  |
| CCN(CC)CCCCCCOc1ccc(C(C)=O)c(O)c1 |  | 22.1 | 16.3 | < 10 |  | < 5 |  |
| CC(=O)c1ccc(OCCCCCCCCCN2CCc3ccccc3C2)cc1O |  | 19.4 | 11.6 | < 10 |  | < 5 |  |
| CC(=O)c1ccc(OCCCCCCN2CCc3ccccc3C2)cc1O | 3.5 | 26.9 | 9.2 |  | 32.6 |  | IC50 [3]: 21.2 µM |
| CC(=O)c1ccc(OCCCCN2CCc3ccccc3C2)cc1O | 8.1 | 12.8 | 5.9 | 6.3 | 47.5 |  |  |
| CC(=O)c1ccc(OCCCCCCCCCCN2CCC(c3ccccc3)CC2)cc1O |  | 14.2 | 18.4 | < 10 |  | 0.8 |  |
| CCN(CC)CCCCOc1ccc(C(C)=O)c(O)c1 |  | 22.2 | 20.9 | < 10 |  | < 5 |  |
| CCN(CCCCCCCCCCCCOc1ccc(C(C)=O)c(O)c1)Cc1ccccc1 | 5 | 33.1 | 7.7 | < 10 | 38.9 |  |  |
| CC(=O)c1ccc(OCCCN2CCc3ccccc3C2)cc1O |  | 16.7 | 8.9 | < 10 |  | < 5 |  |
| CC(=O)c1ccc(OCCCCCCCCCCCCN2CCC(Cc3ccccc3)CC2)cc1O |  | 25.8 | 9.5 | < 10 |  | < 5 |  |
| CCN(CC)CCCOc1ccc(C(C)=O)c(O)c1 |  | 16.1 | 26.7 | < 10 |  | < 5 |  |
| CC(=O)c1ccc(OCCN2CCC(Cc3ccccc3)CC2)cc1O |  | 22.8 | 16.5 | < 10 |  | < 5 |  |
| CCN(CCCCCOc1ccc(C(C)=O)c(O)c1)Cc1ccccc1 | 7.1 | 29.8 | 5.2 | < 10 | 37.2 |  |  |

Source: ChEMBL document CHEMBL4351031, “The development of 2-acetylphenol-donepezil hybrids as multifunctional agents for the treatment of Alzheimer's disease” (Bioorg Med Chem Lett, 2019)
